Experimental data from ChEMBL document CHEMBL5674880 (PLoS One, 2018).

What was measured:
Type in all cases: functional, cell-based
ASPC1 = experiment: Antiproliferative activity against human ASPC1 cells after 10 days; conditions: ASPC1, 240 h
Outline: (§1)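 Tested as part of a 240-line cancer cell panel (Eurofins Oncopanel); all lines were mycoplasma-negative and STR-verified. Cells were exposed to a compound concentration series in 2D culture for 10 days. The highest concentration was 10 μM or 25 μM, depending on the inhibitor. Antiproliferative IC50 was derived from the mean of three biological replicates.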

DMS-53 = experiment: Antiproliferative activity against human DMS-53 cells after 10 days; conditions: DMS-53, 240 h
Outline: (§2)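 10-day 2D proliferation screen of a broad cancer cell panel (about 240 lines, Eurofins Oncopanel). All lines were mycoplasma negative and STR verified. Compounds were dosed up to a top concentration of 10 μM or 25 μM, depending on the inhibitor. Anti-proliferative IC50 values are the average of three biological replicates.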

NCI-H747 = experiment: Antiproliferative activity against human NCI-H747 cells after 10 days; conditions: NCI-H747, 240 h
Outline: (§3)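 Broad cancer cell line panel (Eurofins Oncopanel, about 240 lines; mycoplasma negative, STR verified) grown in 2D culture and exposed to compound in a 10-day proliferation assay. The top concentration was 10 μM for the SMYD2 inhibitor series and 25 μM for the SMYD3 inhibitor. The proliferative IC50 is taken from concentration-response data, each value the mean of three biological replicates.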

NALM-6 = experiment: Antiproliferative activity against human NALM-6 cells after 10 days; conditions: NALM-6, 240 h; outline: as §3
ST486 = experiment: Antiproliferative activity against human ST486 cells after 10 days; conditions: ST486, 240 h
SK-LMS-1 = experiment: Antiproliferative activity against human SK-LMS-1 cells after 10 days; conditions: SK-LMS-1, 240 h
EM-2 = experiment: Antiproliferative activity against human EM-2 cells after 10 days; conditions: EM-2, 240 h; outline: as §2
JAR = experiment: Antiproliferative activity against human JAR cells after 10 days; conditions: 240 h; outline: as §3
J-RT3-T3-5 = experiment: Antiproliferative activity against human J-RT3-T3-5 cells after 10 days; conditions: J-RT3-T3-5, 240 h; outline: as §3
SJRH30 = experiment: Antiproliferative activity against human SJRH30 cells after 10 days; conditions: SJRH30, 240 h
CAL-62 = experiment: Antiproliferative activity against human CAL-62 cells after 10 days; conditions: CAL-62, 240 h; outline: as §1
BPH-1 = experiment: Antiproliferative activity against human BPH-1 cells after 10 days; conditions: BPH-1, 240 h; outline: as §1
SW 962 = experiment: Antiproliferative activity against human SW 962 cells after 10 days; conditions: SW 962, 240 h
5637 = experiment: Antiproliferative activity against human 5637 cells after 10 days; conditions: Homo sapiens, 5637, 240 h; outline: as §1
HMCB cell line = experiment: Antiproliferative activity against human HMCB cells after 10 days; conditions: 240 h; outline: as §2
SK-UT-1 = experiment: Antiproliferative activity against human SK-UT-1 cells after 10 days; conditions: SK-UT-1, 240 h
CAMA-1 = experiment: Antiproliferative activity against human CAMA-1 cells after 10 days; conditions: CAMA-1, 240 h; outline: as §1
SW1353 = experiment: Antiproliferative activity against human SW1353 cells after 10 days; conditions: SW1353, 240 h
FaDu = experiment: Antiproliferative activity against human FaDu cells after 10 days; conditions: 240 h; outline: as §2
SW948 = experiment: Antiproliferative activity against human SW948 cells after 10 days; conditions: SW948, 240 h
TCC-SUP = experiment: Antiproliferative activity against human TCC-SUP cells after 10 days; conditions: 240 h
647-V = experiment: Antiproliferative activity against human 647-V cells after 10 days; conditions: 240 h
Outline: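 Tested in the Eurofins Oncopanel of about 240 cancer cell lines, all mycoplasma-negative and STR-verified. Cells were exposed to compound for 10 days in 2D culture, and a proliferative IC50 was derived from the concentration series. The highest concentration tested was 10 μM in the SMYD2 inhibitor screen and 25 μM in the SMYD3 inhibitor screen. Values are means of three biological replicates.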

A498 = experiment: Antiproliferative activity against human A498 cells after 10 days; conditions: A498, 240 h; outline: as §1
[1] = Antiproliferative activity against human A7 cells after 10 days; conditions: A7, 240 h; outline: as §1
U138-MG = experiment: Antiproliferative activity against human U138-MG cells after 10 days; conditions: 240 h
[2] = Antiproliferative activity against human SKO-007 cells after 10 days; conditions: SKO-007, 240 h
CRO-AP2 = experiment: Antiproliferative activity against human CRO-AP2 cells after 10 days; conditions: CRO-AP2, 240 h; outline: as §2
SW-403 = experiment: Antiproliferative activity against human SW403 cells after 10 days; conditions: SW-403, 240 h
A673 = experiment: Antiproliferative activity against human A673 cells after 10 days; conditions: A673, 240 h; outline: as §1
AN3-CA = experiment: Antiproliferative activity against human AN3-CA cells after 10 days; conditions: 240 h; outline: as §1
NCI-H460 = experiment: Antiproliferative activity against human NCI-H460 cells after 10 days; conditions: NCI-H460, 240 h
SR = experiment: Antiproliferative activity against human SR cells after 10 days; conditions: 240 h
DBTRG-05MG = experiment: Antiproliferative activity against human DBTRG-05MG cells after 10 days; conditions: 240 h
SK-N-AS = experiment: Antiproliferative activity against human SK-N-AS cells after 10 days; conditions: 240 h
Detroit 562 = experiment: Antiproliferative activity against human Detroit 562 cells after 10 days; conditions: Detroit 562, 240 h
H4 = experiment: Antiproliferative activity against human H4 cells after 10 days; conditions: H4, 240 h
SK-MEL-28 = experiment: Antiproliferative activity against human SK-MEL-28 cells after 10 days; conditions: SK-MEL-28, 240 h
C-4-II = experiment: Antiproliferative activity against human C-4-II cells after 10 days; conditions: 240 h
MX1 = experiment: Antiproliferative activity against human MX1 cells after 10 days; conditions: MX1, 240 h
HLE = experiment: Antiproliferative activity against human HLE cells after 10 days; conditions: 240 h
COLO-829 = experiment: Antiproliferative activity against human COLO-829 cells after 10 days; conditions: COLO-829, 240 h
MDA-MB-468 = experiment: Antiproliferative activity against human MDA-MB-468 cells after 10 days; conditions: MDA-MB-468, 240 h
CCRF-CEM = experiment: Antiproliferative activity against human CCRF-CEM cells after 10 days; conditions: 240 h
C32 = experiment: Antiproliferative activity against human C32 cells after 10 days; conditions: C32, 240 h

Compound `Cc1cn(CCN2CCN(c3ccccc3-c3cc(C#N)cc(C(=O)NCCCN4CCCC4)c3)CC2)c2ccccc12` has an IC50 (ASPC1) of 3.01 µM, an IC50 (DMS-53) of 3.17 µM and an IC50 (NCI-H747) of 2.32 µM. The IC50 (NALM-6) was 1.14 µM, the IC50 (ST486) was 0.955 µM and the IC50 (SK-LMS-1) was 2.41 µM. It also gave an IC50 (EM-2) of 2.22 µM, an IC50 (JAR) of 2.88 µM and an IC50 (J-RT3-T3-5) of 1.18 µM. For the same compound, the IC50 (SJRH30) was 1.23 µM, the IC50 (CAL-62) was 2.07 µM and the IC50 (BPH-1) was 3.49 µM. The IC50 (SW 962) was 3.38 µM, the IC50 5637 was 6.75 µM and the IC50 (HMCB cell line) was 2.86 µM. The IC50 (SK-UT-1) was 1.41 µM, the IC50 (CAMA-1) was 2.93 µM and the IC50 (SW1353) was 2.98 µM. For the same compound, the IC50 (FaDu) was 2.36 µM, the IC50 (SW948) was 3.91 µM and the IC50 (TCC-SUP) was 2.26 µM. It also gave an IC50 (647-V) of 1.48 µM, an IC50 (A498) of 2.01 µM and an IC50 [1] of 2.54 µM. For the same compound, the IC50 (U138-MG) was 4.54 µM, the IC50 [2] was 0.855 µM and the IC50 (CRO-AP2) was 2.26 µM. It also gave an IC50 (SW-403) of 3.12 µM, an IC50 (A673) of 2.03 µM and an IC50 (AN3-CA) of 2.42 µM.
`O=C(NC1CN(Cc2cnn(Cc3ccccc3)c2)C1)c1cn(C2CC2)nn1` showed an IC50 (NCI-H460) greater than 10 µM, an IC50 (ASPC1) greater than 10 µM and an IC50 (SR) greater than 10 µM. The IC50 (DMS-53) was greater than 10 µM, the IC50 (NCI-H747) was greater than 10 µM and the IC50 (DBTRG-05MG) was greater than 10 µM. It also gave an IC50 (NALM-6) greater than 10 µM, an IC50 (ST486) greater than 10 µM and an IC50 (SK-LMS-1) greater than 10 µM. It also gave an IC50 (SK-N-AS) greater than 10 µM, an IC50 (EM-2) greater than 10 µM and an IC50 (Detroit 562) greater than 10 µM. It also gave an IC50 (H4) greater than 10 µM, an IC50 (JAR) greater than 10 µM and an IC50 (SK-MEL-28) greater than 10 µM. It also gave an IC50 (J-RT3-T3-5) of 0.003 µM, an IC50 (SJRH30) greater than 10 µM and an IC50 (CAL-62) greater than 10 µM. It also gave an IC50 (BPH-1) greater than 10 µM, an IC50 (SW 962) greater than 10 µM and an IC50 5637 greater than 10 µM. It also gave an IC50 (HMCB cell line) greater than 10 µM, an IC50 (C-4-II) greater than 10 µM and an IC50 (SK-UT-1) greater than 10 µM. The IC50 (MX1) was greater than 10 µM, the IC50 (HLE) was greater than 10 µM and the IC50 (CAMA-1) was greater than 10 µM. The IC50 (SW1353) was greater than 10 µM, the IC50 (FaDu) was greater than 10 µM and the IC50 (SW948) was greater than 10 µM. It also gave an IC50 (COLO-829) of 5.73 µM, an IC50 (MDA-MB-468) greater than 10 µM and an IC50 (TCC-SUP) greater than 10 µM. For the same compound, the IC50 (CCRF-CEM) was greater than 10 µM, the IC50 (647-V) was greater than 10 µM and the IC50 (A498) was greater than 10 µM. It also gave an IC50 [1] greater than 10 µM, an IC50 (U138-MG) greater than 10 µM and an IC50 [2] of 0.168 µM. For the same compound, the IC50 (CRO-AP2) was 0.075 µM, the IC50 (SW-403) was greater than 10 µM and the IC50 (C32) was greater than 10 µM. The IC50 (A673) was greater than 10 µM and the IC50 (AN3-CA) was greater than 10 µM.
